Results from PMC3434103 (The Journal of General Physiology, 2012).
“Also recorded” adds a separate entry of the source. Ends that are not written are not given here.

What was measured:
[1] = molecular target: recombinant WT mouse RyR2 (Mus musculus, UniProt E9Q401); experiment: TAA block of EMD 41000-activated WT RyR2, single channel in planar bilayer; type: biochemical
WT mouse RyR2 = experiment: TAA block of ryanodine-modified WT RyR2, single channel; type: biochemical; details: 60 mV; for rate of dissociation (koff), difference TBA vs TPeA: 200 µM TBA or 100 µM TPeA, 1 µM ryanodine-modified; for level of block: ryanodine-modified WT, 100 µM TPeA (200 µM TBA)
How it was run: (§1)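 Ryanodine-modified single channels were used: purified HEK293-expressed mouse RyR2 (WT or mutant) in PE bilayers, symmetrical KCl/HEPES pH 7.2, room temperature. TAA was added to […], with the holding potential at 60 mV. Data were filtered at 5 kHz and sampled at 20 kHz. Open and blocked lifetimes came from 50% threshold analysis of ≥2 min records, and blocking parameters were derived from them. Mean ± SEM, unpaired t tests.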

K^+ channels = details: quoted range, ref Faraldo-Gómez et al., 2007; cited from earlier work
KcsA = details: cytosolic cavity of KcsA; ref Faraldo-Gómez et al., 2007; cited from earlier work
I4861A RyR2 [2] = molecular target: T1, I4861A RyR2 (Mus musculus, UniProt E9Q401, I4860A/I4861A); experiment: TPeA block of EMD 41000-activated I4861A RyR2; type: biochemical; details: 60 mV
T1 sequence (E9Q401 whole entry I4860A/I4861A): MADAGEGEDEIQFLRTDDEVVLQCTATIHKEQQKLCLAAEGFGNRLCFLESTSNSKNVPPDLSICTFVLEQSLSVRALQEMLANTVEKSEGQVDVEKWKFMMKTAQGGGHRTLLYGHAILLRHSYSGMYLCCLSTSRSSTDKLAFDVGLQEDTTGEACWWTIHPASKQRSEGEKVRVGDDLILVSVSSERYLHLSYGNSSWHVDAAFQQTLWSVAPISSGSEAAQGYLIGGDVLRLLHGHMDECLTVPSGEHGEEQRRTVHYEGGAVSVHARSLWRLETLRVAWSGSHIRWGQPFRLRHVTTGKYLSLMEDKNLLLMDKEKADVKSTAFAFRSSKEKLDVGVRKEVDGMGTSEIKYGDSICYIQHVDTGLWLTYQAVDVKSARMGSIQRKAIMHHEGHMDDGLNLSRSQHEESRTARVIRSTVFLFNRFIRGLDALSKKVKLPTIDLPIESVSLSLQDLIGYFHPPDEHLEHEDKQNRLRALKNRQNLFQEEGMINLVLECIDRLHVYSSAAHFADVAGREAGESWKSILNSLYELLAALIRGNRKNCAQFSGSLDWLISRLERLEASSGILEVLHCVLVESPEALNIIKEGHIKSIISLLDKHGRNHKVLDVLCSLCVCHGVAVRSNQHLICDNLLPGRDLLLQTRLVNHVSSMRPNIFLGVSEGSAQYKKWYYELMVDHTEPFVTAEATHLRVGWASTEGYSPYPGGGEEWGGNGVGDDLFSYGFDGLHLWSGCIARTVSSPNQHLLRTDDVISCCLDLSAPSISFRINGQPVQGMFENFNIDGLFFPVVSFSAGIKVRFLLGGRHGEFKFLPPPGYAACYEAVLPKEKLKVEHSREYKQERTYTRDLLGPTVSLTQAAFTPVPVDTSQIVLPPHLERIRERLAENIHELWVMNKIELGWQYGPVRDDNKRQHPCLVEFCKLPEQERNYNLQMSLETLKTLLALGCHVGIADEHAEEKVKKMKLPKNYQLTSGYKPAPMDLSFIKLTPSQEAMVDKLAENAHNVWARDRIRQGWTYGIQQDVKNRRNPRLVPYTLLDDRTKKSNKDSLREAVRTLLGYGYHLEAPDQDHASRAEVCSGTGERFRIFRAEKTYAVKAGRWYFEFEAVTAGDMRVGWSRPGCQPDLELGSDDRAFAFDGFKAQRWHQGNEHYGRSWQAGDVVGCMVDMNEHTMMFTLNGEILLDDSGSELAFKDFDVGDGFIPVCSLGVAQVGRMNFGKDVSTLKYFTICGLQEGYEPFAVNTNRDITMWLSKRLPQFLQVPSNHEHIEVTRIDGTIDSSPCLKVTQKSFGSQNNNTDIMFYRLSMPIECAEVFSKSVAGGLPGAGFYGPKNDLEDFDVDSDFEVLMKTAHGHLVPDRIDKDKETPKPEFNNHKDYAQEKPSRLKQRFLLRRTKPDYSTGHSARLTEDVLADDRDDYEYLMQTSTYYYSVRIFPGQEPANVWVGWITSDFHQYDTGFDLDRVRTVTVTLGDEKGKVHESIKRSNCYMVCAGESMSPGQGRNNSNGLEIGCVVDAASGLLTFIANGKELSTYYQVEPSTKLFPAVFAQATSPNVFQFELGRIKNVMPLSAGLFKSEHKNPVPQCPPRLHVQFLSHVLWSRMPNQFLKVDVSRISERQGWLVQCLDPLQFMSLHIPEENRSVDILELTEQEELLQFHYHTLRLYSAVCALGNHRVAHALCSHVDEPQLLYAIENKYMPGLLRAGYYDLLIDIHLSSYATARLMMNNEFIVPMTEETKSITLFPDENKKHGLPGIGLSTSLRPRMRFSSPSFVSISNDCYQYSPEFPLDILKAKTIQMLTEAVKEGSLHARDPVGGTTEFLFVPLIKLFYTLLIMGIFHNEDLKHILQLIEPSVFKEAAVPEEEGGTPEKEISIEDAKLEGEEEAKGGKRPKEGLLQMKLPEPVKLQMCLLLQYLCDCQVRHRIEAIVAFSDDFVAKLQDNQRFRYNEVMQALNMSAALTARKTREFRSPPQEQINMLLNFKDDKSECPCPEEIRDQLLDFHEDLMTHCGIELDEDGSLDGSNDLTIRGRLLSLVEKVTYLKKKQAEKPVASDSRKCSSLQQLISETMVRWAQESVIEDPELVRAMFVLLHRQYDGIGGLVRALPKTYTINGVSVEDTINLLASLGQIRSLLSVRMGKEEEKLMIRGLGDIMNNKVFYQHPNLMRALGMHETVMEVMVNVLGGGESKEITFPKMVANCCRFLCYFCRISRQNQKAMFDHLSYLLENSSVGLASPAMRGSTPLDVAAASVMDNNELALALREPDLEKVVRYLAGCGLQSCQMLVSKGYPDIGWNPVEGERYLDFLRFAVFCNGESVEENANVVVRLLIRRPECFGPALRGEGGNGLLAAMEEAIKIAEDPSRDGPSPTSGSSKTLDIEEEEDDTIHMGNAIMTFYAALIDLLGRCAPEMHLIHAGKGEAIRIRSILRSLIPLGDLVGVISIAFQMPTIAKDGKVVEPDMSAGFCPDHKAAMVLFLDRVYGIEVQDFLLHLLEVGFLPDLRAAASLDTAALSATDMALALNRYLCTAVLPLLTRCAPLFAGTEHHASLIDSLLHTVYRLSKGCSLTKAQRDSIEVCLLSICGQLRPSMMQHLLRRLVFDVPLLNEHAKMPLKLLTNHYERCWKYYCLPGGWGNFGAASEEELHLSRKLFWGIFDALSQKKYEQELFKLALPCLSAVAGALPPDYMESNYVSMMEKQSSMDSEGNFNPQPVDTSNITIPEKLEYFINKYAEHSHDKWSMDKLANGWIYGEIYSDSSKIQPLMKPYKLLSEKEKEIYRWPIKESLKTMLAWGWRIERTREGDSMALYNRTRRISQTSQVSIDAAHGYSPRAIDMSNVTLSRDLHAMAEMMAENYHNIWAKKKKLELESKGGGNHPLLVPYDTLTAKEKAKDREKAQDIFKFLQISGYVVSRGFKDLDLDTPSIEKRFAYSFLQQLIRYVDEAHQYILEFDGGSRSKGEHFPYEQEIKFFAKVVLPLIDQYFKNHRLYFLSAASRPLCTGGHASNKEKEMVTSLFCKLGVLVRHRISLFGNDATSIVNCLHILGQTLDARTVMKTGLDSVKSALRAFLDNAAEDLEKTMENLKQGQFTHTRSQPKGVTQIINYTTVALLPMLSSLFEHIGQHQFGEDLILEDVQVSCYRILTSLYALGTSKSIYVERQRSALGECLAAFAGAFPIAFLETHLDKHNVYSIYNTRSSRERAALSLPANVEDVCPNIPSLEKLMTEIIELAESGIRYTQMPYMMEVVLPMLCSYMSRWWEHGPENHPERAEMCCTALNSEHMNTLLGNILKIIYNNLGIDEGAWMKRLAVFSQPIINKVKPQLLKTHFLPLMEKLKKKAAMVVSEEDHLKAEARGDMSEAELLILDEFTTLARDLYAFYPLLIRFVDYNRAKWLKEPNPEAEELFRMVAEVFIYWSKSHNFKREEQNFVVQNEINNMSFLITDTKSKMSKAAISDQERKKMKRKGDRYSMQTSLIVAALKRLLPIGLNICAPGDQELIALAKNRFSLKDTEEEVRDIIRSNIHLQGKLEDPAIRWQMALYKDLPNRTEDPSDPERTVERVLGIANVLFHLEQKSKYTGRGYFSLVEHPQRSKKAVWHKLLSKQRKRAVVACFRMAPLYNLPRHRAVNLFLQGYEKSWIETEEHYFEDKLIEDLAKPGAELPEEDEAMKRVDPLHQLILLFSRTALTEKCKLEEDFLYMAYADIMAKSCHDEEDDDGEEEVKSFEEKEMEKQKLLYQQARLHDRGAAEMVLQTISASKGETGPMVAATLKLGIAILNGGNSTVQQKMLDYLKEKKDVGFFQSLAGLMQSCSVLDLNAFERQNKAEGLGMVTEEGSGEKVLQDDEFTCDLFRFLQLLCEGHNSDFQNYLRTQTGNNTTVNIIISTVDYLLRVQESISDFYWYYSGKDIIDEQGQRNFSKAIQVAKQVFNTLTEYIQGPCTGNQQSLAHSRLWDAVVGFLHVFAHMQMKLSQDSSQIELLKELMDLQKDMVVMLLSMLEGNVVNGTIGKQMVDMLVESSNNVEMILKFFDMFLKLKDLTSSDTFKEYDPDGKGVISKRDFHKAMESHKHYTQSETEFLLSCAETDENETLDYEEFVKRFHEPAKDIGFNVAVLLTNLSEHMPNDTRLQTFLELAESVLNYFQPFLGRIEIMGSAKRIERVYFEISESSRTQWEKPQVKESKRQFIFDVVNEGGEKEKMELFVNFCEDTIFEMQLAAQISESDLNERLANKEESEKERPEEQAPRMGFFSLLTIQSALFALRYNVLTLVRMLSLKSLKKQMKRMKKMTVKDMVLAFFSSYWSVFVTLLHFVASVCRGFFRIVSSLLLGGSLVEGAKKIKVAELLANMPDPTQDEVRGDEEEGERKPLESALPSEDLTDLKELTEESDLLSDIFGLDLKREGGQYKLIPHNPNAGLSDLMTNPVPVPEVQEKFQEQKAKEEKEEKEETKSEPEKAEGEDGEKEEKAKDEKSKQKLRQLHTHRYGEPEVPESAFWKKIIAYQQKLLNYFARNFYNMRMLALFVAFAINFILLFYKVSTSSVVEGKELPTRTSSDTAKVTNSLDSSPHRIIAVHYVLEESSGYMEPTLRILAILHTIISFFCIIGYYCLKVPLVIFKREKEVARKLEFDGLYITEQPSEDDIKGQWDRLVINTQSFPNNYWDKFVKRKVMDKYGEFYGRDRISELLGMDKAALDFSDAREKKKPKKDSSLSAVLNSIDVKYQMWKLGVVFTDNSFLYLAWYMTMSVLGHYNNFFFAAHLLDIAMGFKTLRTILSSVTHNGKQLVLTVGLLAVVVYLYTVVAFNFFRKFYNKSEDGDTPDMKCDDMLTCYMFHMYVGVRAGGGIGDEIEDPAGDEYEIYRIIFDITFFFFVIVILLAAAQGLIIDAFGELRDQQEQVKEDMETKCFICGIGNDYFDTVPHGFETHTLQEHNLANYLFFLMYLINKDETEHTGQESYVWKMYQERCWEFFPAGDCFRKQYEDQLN

I4862A RyR2 [3] = molecular target: T2, I4862A RyR2 (Mus musculus, UniProt E9Q401, I4861A); experiment: TPeA block of EMD 41000-activated I4862A RyR2; type: biochemical; details: 60 mV
T2 sequence (E9Q401 whole entry I4861A): as the sequence (E9Q401 whole entry I4860A/I4861A) above, with A4860I counted along it

L4865A RyR2 [4] = molecular target: T3, L4865A RyR2 (Mus musculus, UniProt E9Q401, L4864A); experiment: TPeA block of EMD 41000-activated L4865A RyR2; type: biochemical; details: 60 mV
T3 sequence (E9Q401 whole entry L4864A): as the sequence (E9Q401 whole entry I4860A/I4861A) above, with A4860I, A4861I, L4864A counted along it

I4861A RyR2 [5] = molecular target: T1, I4861A RyR2; experiment: TPeA block of ryanodine-modified I4861A RyR2; type: biochemical; details: 100 µM TPeA, 60 mV
How it was run: as §1

I4862A RyR2 [6] = molecular target: T2, I4862A RyR2; experiment: TPeA block of ryanodine-modified I4862A RyR2; type: biochemical; details: 100 µM TPeA, 60 mV
How it was run: as §1

L4865A RyR2 [7] = molecular target: T3, L4865A RyR2; experiment: TPeA block of ryanodine-modified L4865A RyR2; type: biochemical; details: 100 µM TPeA, 60 mV
How it was run: as §1

I4867A RyR2 [8] = molecular target: T4, I4867A RyR2 (Mus musculus, UniProt E9Q401, I4866A); experiment: TPeA block of ryanodine-modified I4867A RyR2; type: biochemical; details: 100 µM TPeA, 60 mV
T4 sequence (E9Q401 whole entry I4866A): as the sequence (E9Q401 whole entry I4860A/I4861A) above, with A4860I, A4861I, I4866A counted along it
How it was run: as §1

F4870A RyR2 [9] = molecular target: T5, F4870A RyR2 (Mus musculus, UniProt E9Q401, F4869A); experiment: TPeA block of ryanodine-modified F4870A RyR2; type: biochemical; details: 100 µM TPeA, 60 mV
T5 sequence (E9Q401 whole entry F4869A): as the sequence (E9Q401 whole entry I4860A/I4861A) above, with A4860I, A4861I, F4869A counted along it
How it was run: as §1

RyR2 = experiment: ShBP block of RyR2 in symmetrical 610 mM KCl; type: biochemical; details: for block at high K+ activity: preliminary, symmetrical 610 mM KCl plus up to 100 µM EMD 41000
[10] = molecular target: WT recombinant ryanodine-modified RyR2 channels (Mus musculus, UniProt E9Q401); experiment: biochemical
I4861A RyR2 [11] = molecular target: T1, I4861A RyR2; experiment: Ryanodine modification of I4861A RyR2; type: biochemical
How it was run: (§2)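 Mouse RyR2 (WT or TM10 alanine mutants) was expressed in HEK293 cells by Ca²⁺ phosphate transfection for 48 h, solubilized in CHAPS/phosphatidylcholine and purified on a 0–40% sucrose gradient. Single channels were incorporated into PE bilayers with the cytosolic side cis, in symmetrical KCl with 20 mM HEPES pH 7.2, at 22 ± 2°C. After 1 µM ryanodine, amplitudes were read at 60 mV. Mean ± SEM, n = 4–7, unpaired t test.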

I4862A RyR2 [12] = molecular target: T2, I4862A RyR2; experiment: Ryanodine modification of I4862A RyR2; type: biochemical
How it was run: as §2

L4865A RyR2 [13] = molecular target: T3, L4865A RyR2; experiment: Ryanodine modification of L4865A RyR2; type: biochemical
How it was run: as §2

I4867A RyR2 [14] = molecular target: T4, I4867A RyR2; experiment: Ryanodine modification of I4867A RyR2; type: biochemical
How it was run: as §2

F4870A RyR2 [15] = molecular target: T5, F4870A RyR2; experiment: Ryanodine modification of F4870A RyR2; type: biochemical
How it was run: as §2

[16] = 1 µM ryanodine, 60 mV, lower than WT

Chain of recombinant WT mouse RyR2 (E9Q401 whole entry): as the sequence (E9Q401 whole entry I4860A/I4861A) above, with A4860I, A4861I counted along it

CCCC[N+](CCCC)(CCCC)CCCC [TBA, tetrabutylammonium]
Kd [1]: 179 µM | koff [1]: 412 s⁻¹ | rate of dissociation (koff), difference TBA vs TPeA (WT mouse RyR2): very marked difference in the rates of dissociation of TBA and TPeA is retained | level of block (WT mouse RyR2): completely occlude the RyR2 pore | koff (K^+ channels): 10 to 200 s⁻¹ | pore occlusion (KcsA): fully occludes the pore of the channel

CCCCCC[N+](CCCCCC)(CCCCCC)CCCCCC [THexA, tetrahexylammonium]
Kd [1]: 2.58 µM | fold increase in affinity between TBA and THexA ([1]; EMD 41000-activated, 610 mM K+, 60 mV, THexA relative to TBA): 69.5 -fold | fold decrease in koff between TPeA and THexA ([1]; EMD 41000-activated, 610 mM K+, 60 mV, THexA relative to TPeA): 1.7 -fold

CCCCC[N+](CCCCC)(CCCCC)CCCCC [TPeA, tetrapentylammonium]
fold decrease in koff between TBA and TPeA ([1]; EMD 41000-activated, 610 mM K+, 60 mV, TPeA relative to TBA): 22 -fold | rate of dissociation (koff), difference TBA vs TPeA (WT mouse RyR2): very marked difference in the rates of dissociation of TBA and TPeA is retained | level of block (WT mouse RyR2): to a level indistinguishable from the closed state; also recorded: completely occlude the RyR2 pore | probability of block (1 − Po) vs WT (I4861A RyR2 [2]; 100 µM TPeA): reduced significantly | rate of association (kon) vs WT (I4861A RyR2 [2]; 100 µM TPeA): unaffected | rate of dissociation (koff) vs WT (I4861A RyR2 [2]; 100 µM TPeA): significantly increased rates of TPeA dissociation | residual current vs WT (I4861A RyR2 [2]; 100 µM TPeA): slightly lower than the equivalent current in the WT RyR2 | affinity (Kd) vs WT (I4861A RyR2 [2]; 100 µM TPeA, in words): significant decreases in TPeA affinity | amplitude of full open state in presence of TPeA vs WT (I4861A RyR2 [2]): indistinguishable from that of the WT channel | probability of block (1 − Po) vs WT (I4862A RyR2 [3]; 100 µM TPeA): reduced significantly | rate of association (kon) vs WT (I4862A RyR2 [3]; 100 µM TPeA): unaffected | rate of dissociation (koff) vs WT (I4862A RyR2 [3]; 100 µM TPeA): significantly increased rates of TPeA dissociation, with the most dramatic effect seen in I4862A | residual current vs WT (I4862A RyR2 [3]; 100 µM TPeA): indistinguishable from that of the WT channel | affinity (Kd) vs WT (I4862A RyR2 [3]; 100 µM TPeA, in words): significant decreases in TPeA affinity | amplitude of full open state in presence of TPeA vs WT (I4862A RyR2 [3]): indistinguishable from that of the WT channel | rate of association (kon) vs WT (L4865A RyR2 [4]; 100 µM TPeA): unaffected | rate of dissociation (koff) vs WT (L4865A RyR2 [4]; 100 µM TPeA): significantly increased rates of TPeA dissociation | residual current vs WT (L4865A RyR2 [4]; 100 µM TPeA): indistinguishable from that of the WT channel | amplitude of full open state in presence of TPeA vs WT (L4865A RyR2 [4]): indistinguishable from that of the WT channel | koff vs WT (I4861A RyR2 [5]): significant increase in koff | kon vs WT (I4861A RyR2 [5]): reduced significantly | level of block (I4861A RyR2 [5]): to a level indistinguishable from the closed state | magnitude / probability of block (1 − Po) vs WT (I4861A RyR2 [5]): lower than that seen in the WT RyR channel | affinity (Kd) vs WT (I4861A RyR2 [5]; in words): significant reduction in TPeA affinity | koff vs WT (I4862A RyR2 [6]): significant increase in koff | kon vs WT (I4862A RyR2 [6]): unaffected | level of block (I4862A RyR2 [6]): to a level indistinguishable from the closed state | magnitude / probability of block (1 − Po) vs WT (I4862A RyR2 [6]): lower than that seen in the WT RyR channel | affinity (Kd) vs WT (I4862A RyR2 [6]; in words): significant reduction in TPeA affinity | koff vs WT (L4865A RyR2 [7]): significant increase in koff | kon vs WT (L4865A RyR2 [7]): unaffected | level of block (L4865A RyR2 [7]): to a level indistinguishable from the closed state | magnitude / probability of block (1 − Po) vs WT (L4865A RyR2 [7]): lower than that seen in the WT RyR channel | affinity (Kd) vs WT (L4865A RyR2 [7]; in words): significant reduction in TPeA affinity | koff vs WT (I4867A RyR2 [8]): significant increase in koff | kon vs WT (I4867A RyR2 [8]): reduced significantly | level of block (I4867A RyR2 [8]): to a level indistinguishable from the closed state | magnitude / probability of block (1 − Po) vs WT (I4867A RyR2 [8]): lower than that seen in the WT RyR channel | affinity (Kd) vs WT (I4867A RyR2 [8]; in words): significant reduction in TPeA affinity | koff vs WT (F4870A RyR2 [9]): significant increase in koff | kon vs WT (F4870A RyR2 [9]): reduced significantly | level of block (F4870A RyR2 [9]): to a level indistinguishable from the closed state | magnitude / probability of block (1 − Po) vs WT (F4870A RyR2 [9]): lower than that seen in the WT RyR channel | affinity (Kd) vs WT (F4870A RyR2 [9]; in words): significant reduction in TPeA affinity

MAAVAGLYGLGEDRQHRKKQ [ShBP]
reduction in Po (RyR2; 20 µM ShBP cytosolic, ryanodine-modified, symmetrical 610 mM KCl): no significant reduction in Po | block at high K+ activity (RyR2): ineffective

MAAVVGLYGLGEDRQHRKKQ [MHBPII]
block at high K+ activity (RyR2): ineffective

MAQVQGLYGLGEDRQHRKKQ-NH2 [LHBP]
Kd [10]: 65.9 µM

MAVVAGLYGLGEDRQHRKKQ-NH2 [MHBPI]
Kd [10]: 27.8 µM

ryanodine
amplitude of ryanodine-modified open state vs WT modified channel (I4861A RyR2 [11]; 1 µM ryanodine, 60 mV): not significantly different from that of the WT channel | Po and unitary conductance on ryanodine modification (I4861A RyR2 [11]; ryanodine): characteristic increase in Po and reduction in unitary conductance | amplitude of ryanodine-modified open state vs WT modified channel (I4862A RyR2 [12]; 1 µM ryanodine, 60 mV): not significantly different from that of the WT channel | Po and unitary conductance on ryanodine modification (I4862A RyR2 [12]; ryanodine): characteristic increase in Po and reduction in unitary conductance | reduction in conductance of ryanodine-modified state vs WT modified channel (L4865A RyR2 [13]; [16]): ~10% | Po and unitary conductance on ryanodine modification (L4865A RyR2 [13]; ryanodine): characteristic increase in Po and reduction in unitary conductance | reduction in conductance of ryanodine-modified state vs WT modified channel (I4867A RyR2 [14]; [16]): ~10% | Po and unitary conductance on ryanodine modification (I4867A RyR2 [14]; ryanodine): characteristic increase in Po and reduction in unitary conductance | reduction in conductance of ryanodine-modified state vs WT modified channel (F4870A RyR2 [15]; [16]): ~10% | Po and unitary conductance on ryanodine modification (F4870A RyR2 [15]; ryanodine): characteristic increase in Po and reduction in unitary conductance
